We go through four compounds from ChEMBL document CHEMBL1136530, “Synthesis, stereochemical assignment and biological activity of a novel series of C-4" modified aza-macrolides” (2003).

Type in all cases: functional
One experiment concerns Pasteurella multocida. As to the kind of experiment: Minimum inhibitory concentration against Pasteurella multocida. In short, it runs like this: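 P. multocida strain 59A0067 (turkey origin), grown overnight on BHI plates; colonies in saline at OD625 0.09 (0.5 McFarland), diluted 1:100 in BHI broth. Two-fold serial dilutions in BHI microdilution, about 5×10⁵ cfu/mL final, 37 °C for 18 h. MIC is the lowest concentration with A600 ≤ 0.025.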

For another experiment, the system named is Mus musculus. Kind of experiment: In vivo effective dose against Pasteurella multocida infection in mouse. In a few lines: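 Mice infected with P. multocida serotype 5A. Subcutaneous dosing 0.5 h post-infection at 5 to 80 mg/kg. ED50 calculated from the number of mice surviving four days after infection.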
Another experiment concerns Escherichia coli. As to the kind of experiment: Minimum inhibitory concentration against Escherichia coli.

A word on the MIC: it is the least concentration at which growth counts as inhibited. The ED50 is the dose that gives a 50% effect, or the effect in half of the subjects. A higher ED50 goes with a need for a large dose.

Structures are written as SMILES. Values after ≈ are worked out from the molar mass of the structure shown. Where only a bound is given, the exact number is not on record here.

In the case of `C=C[C@@]1(O)[C@H](C)O[C@@H](O[C@H]2[C@H](C)[C@@H](O[C@@H]3O[C@H](C)C[C@H](N(C)C)[C@H]3O)[C@](C)(O)C[C@@H](C)CN[C@H](C)[C@@H](O)[C@](C)(O)[C@@H](CC)OC(=O)[C@@H]2C)C[C@@]1(C)OC`, the figures for the MIC against Pasteurella multocida and against Escherichia coli were 0.2 µg/mL (≈ 0.263 µM) and 1.56 µg/mL (≈ 2.05 µM), respectively. This compound gave an ED50 in the experiment on Mus musculus of 66 mg/kg.
For the compound `CC[C@H]1OC(=O)[C@H](C)[C@@H](O[C@H]2C[C@@](C)(OC)[C@@](O)(CCCOC)[C@H](C)O2)[C@H](C)[C@@H](O[C@@H]2O[C@H](C)C[C@H](N(C)C)[C@H]2O)[C@](C)(O)C[C@@H](C)CN(C)[C@H](C)[C@@H](O)[C@]1(C)O`, the results for the MIC in the experiment on Pasteurella multocida and in the experiment with Escherichia coli were 0.1 µg/mL (≈ 0.122 µM) and 1.56 µg/mL (≈ 1.9 µM), respectively. Besides, in the experiment with Mus musculus, the ED50 was > 80 mg/kg.
For the compound `CC[C@H]1OC(=O)[C@H](C)[C@@H](O[C@H]2C[C@@](C)(OC)[C@@](O)(c3cc4ccccc4n3C)[C@H](C)O2)[C@H](C)[C@@H](O[C@@H]2O[C@H](C)C[C@H](N(C)C)[C@H]2O)[C@](C)(O)C[C@@H](C)CN[C@H](C)[C@@H](O)[C@]1(C)O`, the MIC in the experiment on Pasteurella multocida came to 0.2 µg/mL (≈ 0.231 µM); with Escherichia coli, 3.13 µg/mL (≈ 3.62 µM). Further, the ED50 in the experiment with Mus musculus is > 40 mg/kg.
As to `CC[C@H]1OC(=O)[C@H](C)[C@@H](O[C@H]2C[C@@](C)(OC)[C@](C)(O)[C@H](C)O2)[C@H](C)[C@@H](O[C@@H]2O[C@H](C)C[C@H](N(C)C)[C@H]2O)[C@](C)(O)C[C@@H](C)CN[C@H](C)[C@@H](O)[C@]1(C)O`, the MIC is < 0.1 µg/mL against Pasteurella multocida and 0.78 µg/mL (≈ 1.04 µM) with Escherichia coli. This compound displayed an ED50 in the experiment on Mus musculus of 28 mg/kg.
